Results of several laboratories.
Target: Serine/threonine-protein kinase TAO1 (TAOK1, Homo sapiens, UniProt Q7L7X3)
Residues used in one study (Q7L7X3 1-1001): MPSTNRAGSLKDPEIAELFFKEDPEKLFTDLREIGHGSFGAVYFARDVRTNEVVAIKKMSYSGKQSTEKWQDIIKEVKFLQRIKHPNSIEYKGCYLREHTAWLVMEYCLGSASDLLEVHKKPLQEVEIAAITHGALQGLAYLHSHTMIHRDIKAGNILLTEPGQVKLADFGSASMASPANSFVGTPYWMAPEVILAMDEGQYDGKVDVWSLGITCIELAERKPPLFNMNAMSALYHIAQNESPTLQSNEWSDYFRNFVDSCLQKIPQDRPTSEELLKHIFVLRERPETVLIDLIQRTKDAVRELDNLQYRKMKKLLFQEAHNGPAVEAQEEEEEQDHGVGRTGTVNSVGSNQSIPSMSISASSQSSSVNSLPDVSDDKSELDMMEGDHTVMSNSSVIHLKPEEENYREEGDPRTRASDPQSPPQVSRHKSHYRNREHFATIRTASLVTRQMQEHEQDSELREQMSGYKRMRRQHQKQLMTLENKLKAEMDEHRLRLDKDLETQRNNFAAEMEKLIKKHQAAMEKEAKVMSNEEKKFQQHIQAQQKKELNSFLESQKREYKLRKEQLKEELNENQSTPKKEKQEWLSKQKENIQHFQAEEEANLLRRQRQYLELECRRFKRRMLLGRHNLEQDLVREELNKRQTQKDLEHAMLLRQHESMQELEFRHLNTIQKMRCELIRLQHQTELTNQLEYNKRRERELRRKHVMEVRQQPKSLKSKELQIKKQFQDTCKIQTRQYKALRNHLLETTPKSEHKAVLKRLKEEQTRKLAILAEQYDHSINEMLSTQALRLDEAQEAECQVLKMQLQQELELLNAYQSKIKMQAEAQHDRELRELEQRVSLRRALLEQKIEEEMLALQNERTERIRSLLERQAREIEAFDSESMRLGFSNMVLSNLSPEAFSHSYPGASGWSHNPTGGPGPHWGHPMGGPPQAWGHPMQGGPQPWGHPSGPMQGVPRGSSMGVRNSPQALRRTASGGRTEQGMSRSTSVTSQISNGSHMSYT

| Compound | test | conditions | measurement | result |
| --- | --- | --- | --- | --- |
| Cc1ccc(C(=O)NCc2ccsc2)cc1C#Cc1cn(C(C)C)c2ncnc(N)c12 | enzyme activity, inhibitor | 1 µM | activity vs control | 48% |
| Cc1ccc(C(=O)Nc2ccc(CN3CCN(C)CC3)c(C(F)(F)F)c2)cc1C#Cc1cnc2cccnn12 | enzyme activity, inhibitor | 23.5 nM | remaining activity | 67% |
| CS(=O)(=O)c1cc(C2(NC(=O)c3cncc4c3cnn4-c3ccc(F)cc3)CC2)ccn1 | cell-free assay, competition with immobilised ligand | 1 µM | remaining binding | 94% |
| CCN(CC)c1ccc(C2=NNC(=O)CC2C)cc1[N+](=O)[O-] (stereo not drawn) | enzyme activity, inhibitor | 10 µM | remaining activity | 115% |
| O=C(Nc1cnn(-c2csc(C(=O)NC3COC3)c2)c1)Nc1ccccc1Cl | enzyme activity, inhibitor | 5 µM | remaining activity | 122% |
| CNC(=O)Nc1ccc2c(c1)CC[C@@]21OC(=O)N(CC(=O)N(Cc2ccc(F)cc2)[C@@H](C)C(F)(F)F)C1=O | cell-free assay, competition with immobilised ligand | 1 µM | remaining binding | 94% |
| Cc1cnc(NC2CCOCC2)nc1-n1cnc(C(=O)NC(CN)c2cc(F)cc(Cl)c2)c1 (stereo not drawn) | enzyme activity, inhibitor, radiometric | 1 µM | remaining activity | 67% |
| COc1cc(Cl)c(C(=O)N[C@@H](CN[C@H]2CC[C@@H](N)CC2)Cc2ccc(C#N)cc2)cc1-c1ccc(CN[C@H](C)c2ccc(C)cc2)o1 | enzyme activity, inhibitor | 1 µM | remaining activity | 97% |
| COc1cc(Nc2cnc(C#N)c(O[C@H](C)CN(C)C)n2)ncc1-c1cnn(C)c1 | enzyme activity, inhibitor, radiometric | 10 µM | remaining activity | 75% |
| O=C1Nc2ccc(Cl)cc2C1=Cc1cc(Cl)c(O)c(Cl)c1 | cell-free assay | 0.5 µM | remaining signal | 71.6% |
| Cc1c(C(=O)O)cc(-c2ccc(C3CCNCC3)cc2)c2ccc(-c3ccc(C(F)(F)F)cc3)cc12 | binding, competition with immobilised ligand | 1 µM | remaining binding | 100% |
| FC(F)c1nc2ccccc2n1-c1nc(N2CCOCC2)nc(N2CCOCC2)n1 | enzyme activity, inhibitor | 10 µM | remaining activity | 93% |
| Cc1sc(C(=O)NC2COC2)cc1-n1cc(NC(=O)Nc2c(F)cccc2Cl)cn1 | enzyme activity, inhibitor | 10 µM | remaining activity | 108% |
| Clc1ccc(Nc2nnc(Cc3ccncc3)c3ccccc23)cc1 | cell-free assay | 0.5 µM | remaining signal | 98.7% |
| CCCOc1ccc(OC)c(F)c1C(=O)c1ccc(C(=O)N[C@@H]2CNC[C@H]2NC(=O)c2ccc3[nH]ncc3c2)cc1 | enzyme activity, inhibitor | 10 µM | remaining activity | 74% |
| Cc1nc(C2CCN(C(=O)c3ccc(OC(F)(F)F)cc3N)CC2)c2ncc(N3CCN(C)CC3)cc2n1 | cell-free assay, competition with immobilised ligand | 1 µM | remaining binding | 100% |
| FC(F)(F)Oc1cccc(-c2cnc3ccc(-c4ccncc4)nn23)c1 | enzyme activity, inhibitor, radiometric | 5 µM | activity vs control | 87% |
| COc1cc(-c2cn(C3CCc4ccccc4N(CC(F)(F)F)C3=O)nn2)ccc1-n1ccc(C)n1 (stereo not drawn) | cell-free assay, competition with immobilised ligand | 1 µM | remaining binding | 92% |
| CNC(=O)c1cc(Oc2ccc(NC(=O)Nc3ccc(Cl)c(C(F)(F)F)c3)cc2)ccn1 | cell-free assay | 0.5 µM | remaining signal | 82% |
| CN1CC(Oc2cnc(C#N)cc2-c2ccn3nc(NC(=O)C4CC4)cc3c2)C1 | enzyme activity, inhibitor | 1 µM | inhibition | -1% |
| CO[C@@H](C)c1c(Nc2ccc([C@H](N(C)C(=O)C3CCS(=O)(=O)CC3)C(F)(F)F)cc2)cnc2cc(Cl)nn12 | cell-free assay, competition with immobilised ligand | 1 µM | remaining binding | 100% |
